From ChEMBL document CHEMBL1153739, “Chemical constituents of the bark of Machilus wangchiana and their biological activities” (J Nat Prod, 2009)

Key:
[1] = Hepatoprotective activity in rat WB-F344 cells assessed as inhibition of D-galactosamine-induced cytotoxicity at 100 uM treated 1 hr before D-galactosamine challenge after 24 hrs by MTT assay; type: functional
Outline: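 Cells plated at 1 × 10⁴ per well in DMEM with 10% fetal calf serum, penicillin and streptomycin, precultured 24 h at 37 °C, 5% CO₂. Sample added in fresh medium 1 h before 50 mM DL-galactosamine for 24 h. Sample toxicity run in parallel without galactosamine. MTT 0.5 mg/mL for 4 h, formazan dissolved in DMSO, OD 490 nm, % inhibition calculated.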

[2] = Antiinflammatory activity in rat PMNC assessed as inhibition of platelet activating factor-induced beta-glucuronidase release at 10 uM treated 15 mins before PAF by spectrophotometry; type: functional
BGC-823 = assay: Cytotoxicity against human BGC823 cells; type: functional, cell-based
A2780 = assay: Cytotoxicity against human A2780 cells; type: functional, cell-based

Structure (SMILES) | inhibition at 100 µM [1] | inhibition at 10 µM [2] | IC50 (BGC-823) | IC50 (A2780)
COc1cc([C@@H](OC)[C@@H](C)C(C)=O)ccc1O | 47% | 67% | – | –
COc1cc([C@@H](O)[C@@H](C)C(C)=O)ccc1O | 43% | – | – | –
COc1cc([C@@H]2c3c(cc(OC)c(O)c3OC)C[C@@H](C)[C@H]2C)ccc1O | – | 47% | – | –
CCO[C@H](c1ccc(O)c(OC)c1)[C@@H](C)C(C)=O | 54% | 42% | – | –
COc1cc([C@H]2OC(=O)[C@](C)(O)[C@@H]2C)ccc1O | 39% | 76% | – | –
O=C(O)C[C@]12OC(=O)C[C@H]1O[C@@H]1Cc3c(O)cc(O)cc3O[C@@H]12 | 40% | 46% | – | –
COc1cc([C@H]2c3cc(O)c(OC)cc3C[C@@H](C)[C@@H]2C)ccc1O | – | 48% | – | –
C=C1OC(=O)/C(=C/CCCCCCCCCCCCCCCCC)[C@H]1O | – | – | 130 nM | 2660 nM
COC(=O)c1cc(OC)c2c(c1-c1c(CO)cc(OC)c3c1OCO3)OCO2 [BICYCLOL] | 41% | – | – | –
CC[C@@]1(O)C(=O)OCc2c1cc1n(c2=O)Cc2cc3ccccc3nc2-1 [CAMPTOTHECIN] | – | – | 210 nM | –
C#CCCCCCCCC/C=C/C1=C[C@H](C)OC1=O [HAMABIWALACTONE A] | – | 60% | – | –
COc1cc(C[C@@H](C)[C@@H](C)Cc2ccc(O)c(OC)c2)ccc1O [MESODIHYDROGUAIARETIC ACID] | – | 54% | – | –
